Measurements published in ChEMBL document CHEMBL1144027, “Synthesis and antimycobacterial evaluation of newer 1-cyclopropyl-1,4-dihydro-6-fluoro-7-(substituted secondary amino)-8-methoxy-5-(sub)-4-oxoquinoline-3-carboxylic acids” (Bioorg Med Chem, 2008).
≈ marks a conversion by molar mass, not a printed value.

Tests used:
[1] = tested on: Mycolicibacterium smegmatis; assay: Antimycobacterial activity against Mycobacterium smegmatis MC2 by agar dilution method; assay type: functional
In short: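 Agar dilution in Middlebrook 7H11 agar with OADC, run along NCCLS-recommended lines; M. smegmatis ATCC 14468 (MC2); MIC determined in duplicate.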

Mus musculus [2] = assay: Phototoxicity in Swiss albino mouse assessed as ear thickness at 140 mg/kg, po after 24 hrs of irradiation; assay type: organism-based; design: dose 140 mg/kg, route oral; conditions: in vivo
In short: (§1)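 Female Swiss albino mice (~2 months, 20-25 g), fasted ≥18 h, single 140 mg/kg oral gavage dose; groups of 6 (compound, lomefloxacin HCl 140 mg/kg, 0.5% carboxymethylcellulose vehicle 10 ml/kg); UV irradiation 4 h (~18 J/cm²) right after dosing; both ears scored for erythema, oedema, thickness pre-dose, at end of irradiation, and ~24-96 h; thickness given as mean of both ears ± SEM.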

[3] = tested on: Mycobacterium tuberculosis; assay: Antimycobacterial activity against Mycobacterium tuberculosis H37Rv by agar dilution method; assay type: functional
In short: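 Agar dilution MIC on Middlebrook 7H11 agar with OADC, following the NCCLS-recommended approach, run in duplicate. The MDR clinical isolate was resistant to isoniazid, rifampicin, ethambutol and ofloxacin.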

Mus musculus [4] = assay: Phototoxicity in Swiss albino mouse assessed as ear thickness at 140 mg/kg, po after 48 hrs of irradiation; assay type: organism-based; design: dose 140 mg/kg, route oral; conditions: in vivo; in short: as §1
Vero = assay: Cytotoxicity against african green monkey Vero cells after 72 hrs by MTT assay; assay type: cell-based; conditions: Chlorocebus sabaeus
In short: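 Mammalian Vero cells exposed to compounds at 62.5 µg/ml for 72 h; viability read by cellular conversion of MTT to formazan (Cell Titer 96 non-radioactive proliferation assay).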

[5] = biological target: DNA gyrase subunit B (Mycobacterium smegmatis (strain ATCC 700084 / mc(2)155), UniProt A0QNE0); assay: Inhibition of Mycobacterium smegmatis MC2 DNA gyrase GyrB ATPase supercoiling activity; design: species or system Mycolicibacterium smegmatis
In short: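 Gyrase purified from M. smegmatis MC2 cells; compounds in DMSO pre-incubated with enzyme, then 400 ng relaxed pUC18 added in 35 mM Tris-HCl pH 7.5, 5 mM MgCl2, 25 mM K glutamate, 2 mM spermidine, 2 mM ATP, BSA, tRNA, 5% glycerol; 30 min; heat-stopped 65 °C 15 min; agarose gel, ethidium bromide staining; ciprofloxacin 10 µg/ml and 5% DMSO controls.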

Mus musculus [6] = assay: Phototoxicity in Swiss albino mouse assessed as erythema incidence at 140 mg/kg, po after 96 hrs of irradiation; assay type: organism-based; design: dose 140 mg/kg, route oral; conditions: in vivo; in short: as §1
Mus musculus [7] = assay: (§2) Phototoxicity in Swiss albino mouse assessed as erythema incidence at 140 mg/kg, po after 48 hrs of irradiation; assay type: organism-based; design: dose 140 mg/kg, route oral; conditions: in vivo; in short: as §1
Mus musculus [8] = assay: Phototoxicity in Swiss albino mouse assessed as ear thickness at 140 mg/kg, po after 96 hrs of irradiation; assay type: organism-based; design: dose 140 mg/kg, route oral; conditions: in vivo; in short: as §1
Mus musculus [9] = assay: Phototoxicity in Swiss albino mouse assessed as erythema incidence at 140 mg/kg, po after 4 hrs of irradiation; assay type: organism-based; design: dose 140 mg/kg, route oral; conditions: in vivo; in short: as §1
[10] = Selectivity index, ratio of IC50 for monkey Vero cells to MIC for Mycobacterium tuberculosis H37Rv; assay type: functional
[11] = tested on: Mycobacterium tuberculosis; assay: Antimycobacterial activity against Mycobacterium tuberculosis ATCC 35801 infected in CD1 mouse assessed as bacterial load in lungs at 50 mg/kg, ip after 10 days; assay type: functional; conditions: route intraperitoneal
In short: (§3)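 Female CD-1 mice, 6 weeks old, six per group, infected IV via caudal vein with ~10⁷ viable organisms. Intraperitoneal treatment started 10 days after inoculation and ran 10 days. At 35 days post-infection, spleens and right lungs were homogenised and serially 10-fold diluted onto 7H10 agar, incubated 4 weeks at 37 °C in ambient air. CFU compared with vehicle-treated controls.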

Mus musculus [12] = assay: as §2; assay type: organism-based; design: dose 140 mg/kg, route oral; conditions: in vivo; in short: as §1; remark: listed apart in the source
Mus musculus [13] = assay: Phototoxicity in Swiss albino mouse assessed as ear thickness at 140 mg/kg, po after 4 hrs of irradiation; assay type: organism-based; design: dose 140 mg/kg, route oral; conditions: in vivo; in short: as §1
Mus musculus [14] = assay: Phototoxicity in Swiss albino mouse assessed as ear thickness at 140 mg/kg, po after 72 hrs of irradiation; assay type: organism-based; design: dose 140 mg/kg, route oral; conditions: in vivo; in short: as §1
Mus musculus [15] = assay: Phototoxicity in Swiss albino mouse assessed as erythema incidence at 140 mg/kg, po after 24 hrs of irradiation; assay type: organism-based; design: dose 140 mg/kg, route oral; conditions: in vivo; in short: as §1
[16] = tested on: Mycobacterium tuberculosis; assay: Antimycobacterial activity against Mycobacterium tuberculosis ATCC 35801 infected in CD1 mouse assessed as bacterial load in spleen at 50 mg/kg, ip after 10 days; assay type: functional; conditions: route intraperitoneal; in short: as §3

DNA gyrase subunit B (Mycobacterium smegmatis (strain ATCC 700084 / mc(2)155), UniProt A0QNE0), sequence (A0QNE0 whole entry): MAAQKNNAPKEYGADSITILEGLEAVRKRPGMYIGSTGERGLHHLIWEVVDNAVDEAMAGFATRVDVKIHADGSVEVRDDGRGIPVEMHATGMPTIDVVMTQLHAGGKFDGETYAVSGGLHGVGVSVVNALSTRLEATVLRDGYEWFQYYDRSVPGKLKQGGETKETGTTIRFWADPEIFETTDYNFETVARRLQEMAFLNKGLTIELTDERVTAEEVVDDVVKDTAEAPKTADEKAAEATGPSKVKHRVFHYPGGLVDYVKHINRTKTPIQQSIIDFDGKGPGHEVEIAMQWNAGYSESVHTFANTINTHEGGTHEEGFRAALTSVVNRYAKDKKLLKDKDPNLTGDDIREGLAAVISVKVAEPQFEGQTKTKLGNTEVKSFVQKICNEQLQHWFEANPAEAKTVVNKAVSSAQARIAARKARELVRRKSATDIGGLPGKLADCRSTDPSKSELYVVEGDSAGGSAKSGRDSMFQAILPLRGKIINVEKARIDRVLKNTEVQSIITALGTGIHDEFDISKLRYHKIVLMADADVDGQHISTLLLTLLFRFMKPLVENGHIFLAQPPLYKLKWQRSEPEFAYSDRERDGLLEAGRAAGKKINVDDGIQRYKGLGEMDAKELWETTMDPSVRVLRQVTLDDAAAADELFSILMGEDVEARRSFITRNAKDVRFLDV

## COc1ccc(CC2C3=C(CCCC3)CCN2c2c(F)c([N+](=O)[O-])c3c(=O)c(C(=O)O)cn(C4CC4)c3c2OC)cc1 (configuration not stated)
[1]
  MIC: 0.68 µM (≈ 0.393 µg/mL)
Mus musculus [2]
  Activity: 0.32 mm
[3]
  MIC: 0.16 µM (≈ 0.0924 µg/mL)
Mus musculus [4]
  Activity: 0.33 mm
Vero
  IC50: 108 µM
[5]
  IC50: 51.9 µM
Mus musculus [6]
  Activity: Non-toxic
Mus musculus [7]
  Activity: Non-toxic
Mus musculus [8]
  Activity: 0.32 mm
Mus musculus [9]
  Activity: Non-toxic
[10]
  Selectivity index: 676.31
[11]
  Activity: 5.41
Mus musculus [12]
  Activity: Non-toxic
Mus musculus [13]
  Activity: 0.33 mm
Mus musculus [14]
  Activity: 0.33 mm
Mus musculus [15]
  Activity: Non-toxic
[16]
  Activity: 6.1
